Assay outcomes: PubChem, Sanford-Burnham Center for Chemical Genomics
Only some compounds are listed: those with a hit (about 1.7% of all), similar ones and a draw of the others.
STEP inh = inhibitors of human striatal-enriched phosphatase STEP; P54829; recombinant STEP, OMFP fluorogenic substrate, fluorescence; inhibition, % at 20 µM; hit rate 0.25% among 360,000; AID 588621;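 active = inhibition at 20 µM, scaled per plate between control wells, above about 37%, limit read from the data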;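 also: 0% = DMSO with enzyme and substrate and 100% = substrate only without enzyme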
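medium = Bis-Tris buffer pH 6.0, 2.5 mM DTT, 0.005% Tween 20 | test system = STEP (striatal-enriched tyrosine phosphatase) enzyme, cell-free | measure = normalized % inhibition | compound dosing = 20 µM, 1% DMSO | also added = 25 µM OMFP | schedule = reaction 20 min, ambient temperature | measured by = fluorescence read at 480 nm ex / 540 nm em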
LMPTP inh = LMPTP (human) inhibition; P24666; recombinant LMPTP-A, OMFP fluorogenic substrate, fluorescence intensity; inhibition, % at 20 µM; hit rate 0.22% among 360,000;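 active = compounds that cut the enzyme signal by at least half of the control window in the single-dose screen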;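 also: plate controls were DMSO wells with enzyme plus substrate for no effect and substrate without enzyme for full effect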
Target sequence (P24666 whole entry, looked up): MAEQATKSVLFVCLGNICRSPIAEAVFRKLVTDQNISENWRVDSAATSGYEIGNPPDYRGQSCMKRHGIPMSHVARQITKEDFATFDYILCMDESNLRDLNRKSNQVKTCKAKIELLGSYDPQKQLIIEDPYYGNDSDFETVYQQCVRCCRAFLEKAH
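Test system – LMPTP-A enzyme · Amount – LMPTP-A at 0.625 nM final in the reaction · Buffer or medium – Bis-Tris pH 6.0, DTT, detergent · Reagent – OMFP 400 µM · Doses – single 20 µM dose · Schedule – reaction 50 min, room temperature, dark · Detection – fluorescence intensity of OMFP turnover product · Evaluation – percent inhibition versus substrate-only and uninhibited controls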
Scp1 inh = blocks human Scp-1 phosphatase activity; Q9GZU7; Recombinant Scp1, phosphopeptide, malachite green phosphate absorbance; inhibition, % at 20 µM; hit rate 0.88% among 340,000; AID 493091;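 active = inhibition above about 50% at 20 µM, limit read from the data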;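 also: plate controls were DMSO wells with enzyme for no effect and wells lacking enzyme for full effect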
Target sequence (Q9GZU7 76-261 limits assumed): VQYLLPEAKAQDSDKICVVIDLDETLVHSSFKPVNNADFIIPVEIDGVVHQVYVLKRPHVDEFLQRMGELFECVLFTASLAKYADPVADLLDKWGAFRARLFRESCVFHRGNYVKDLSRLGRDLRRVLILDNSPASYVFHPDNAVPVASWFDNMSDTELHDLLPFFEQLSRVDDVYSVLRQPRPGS
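Incubation: 45 min enzyme reaction at room temperature / System: truncated SCP-1 phosphatase (76-261aa) / Reagent: Phospho 17-mer peptide substrate / Buffer or medium: Acidic Tris acetate buffer with magnesium and detergent / Signal: absorbance at 630 nm / Doses: one concentration, 20 µM, with 1.0% DMSO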
DNMT1 block = blocks human DNA methyltransferase DNMT1. DNMT1 molecular beacon, Hinp1I cleavage, fluorescence. inhibition (reported as % activation of signal), % at 10 µM. hit rate 0.83% among 360,000. AID 588458; in the data active = inhibition above about 50%
SUMO1 PPI mod = SUMO1-SIM interaction modulation. AID 602429. SUMO1 binding to a labelled peptide, TR-FRET, 1 h. hit rate 0.33% among 360,000. inhibition, % at 20 µM. P63165; in the data active = inhibition above about 37%
Target sequence (P63165 whole entry, looked up): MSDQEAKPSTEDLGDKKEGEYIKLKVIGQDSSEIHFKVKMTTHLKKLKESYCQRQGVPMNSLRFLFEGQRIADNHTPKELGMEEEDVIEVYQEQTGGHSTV
Scp-1 conf = confirmation of human Scp-1 phosphatase inhibitors; shares compounds with Scp1 inh; recombinant SCP-1 catalytic domain, phosphate release, malachite green absorbance; inhibition, % at 20 µM; hit rate 61% among 2,500;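 also: plate controls were DMSO with enzyme for no effect and buffer wells lacking enzyme for full effect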
MG interference = colorimetric interference in Scp-1 counter-screen. 2,500 tested, under 10 active. shares compounds with Scp1 inh. AID 540313. apparent inhibition (interference), % at 20 µM. Colorimetric interference counterscreen, malachite green absorbance 630 nm;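 also: compounds added after enzyme reaction finished so only phosphate colour detection is probed; plate controls were DMSO wells with completed Scp-1 reaction for no effect and substrate wells lacking enzyme for full effect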
Scp-1 Tm shift = Scp-1 (human) binding by thermal shift. shares compounds with Scp1 inh. Recombinant SCP1, Sypro Orange thermal shift Tm. thermal shift relative to vanadate control, % at 40 µM. hit rate 25% among 1,500. AID 540329;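 active = substances whose mean melting-temperature shift, as a percentage of the reference inhibitor's shift, reaches about 5.3%, limit read from the data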;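 also: 0% = Tm of DMSO wells and 100% = Tm with sodium orthovanadate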
DNMT1 interf DR = shows spectral interference in the DNMT1 beacon assay; shares compounds with DNMT1 block; molecular beacon fluorescence, spectral interference counter-screen; IC50, µM; 200 tested, under 10 active; AID 602382; call rule not given here
DNMT1 confirm = DNMT1 inhibition confirmation, single concentration. shares compounds with DNMT1 block. DNMT1 molecular beacon HinP1I cleavage, fluorescence. inhibition, % at 10 µM. hit rate 8% among 2,300. AID 602385;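 active = average inhibition of at least 30% in the single-concentration confirmation test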
Beacon interf = beacon fluorescence artifact counter-screen; shares compounds with DNMT1 block; DNMT1 molecular beacon spectral interference counterscreen, fluorescence 485/520; activation (fluorescence interference), % at 10 µM; hit rate 1% among 2,300; AID 602387;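 active = activation of at least 30% at 10 µM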;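 also: DNMT1 catalytic domain with a HinP1I cleavage step and a FAM/dabcyl DNA beacon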
* marks the source's active call; other numbers are inactive results; . = not tested or not shown.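 The calls were made as follows, unless noted: active = inhibition of at least 30% at 20 µM; inactive = the rest.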

SMILES	STEP inh	LMPTP inh	Scp1 inh	DNMT1 block	SUMO1 PPI mod	DNMT1 confirm	Beacon interf	others
CCN1CCN(C(=O)COc2ccc(S(=O)(=O)N(C)Cc3ccccc3)cc2)CC1	0.1	0.9	-8.4	1.2	2.5	.	.
CCN(CC)c1ccc(/C=C2/C(=O)NC(=O)N(Cc3ccco3)C2=O)cc1	1.3	0.7	5.0	68.4*	-3.7	1.5	-1.0
O=C1NC(=O)N(CCc2ccc(F)cc2)C(=O)/C1=C/c1ccco1	47.7*	65.8*	91.7*	98.4*	80.4*	4.8	-0.4	Scp-1 conf=66.4*;MG interference=-15.6;Scp-1 Tm shift=-1.2
O=C1NC(=O)N(c2ccc3c(c2)OCO3)C(=O)/C1=C\c1ccc(-c2ccccc2C(=O)O)o1	12.3	3.7	56.3*	89.8*	24.3	7.9	-0.6	Scp-1 conf=51.6*;MG interference=-10.6;Scp-1 Tm shift=2.6
COc1ccc(CN2CCCC(C(=O)c3sccc3C)C2)cc1O (stereo not given)	-1.5	1.1	-3.4	-6.5	-0.9	.	.
Cc1cc(/C=C2\C(=O)NC(=O)N(c3cccc(F)c3)C2=O)c(C)n1-c1cc(C(=O)O)cc(C(=O)O)c1	8.8	0.4	39.1	74.9*	25.6	9.7	4.1
COc1ccc(CN2C(=O)NC(=O)/C(=C\c3ccco3)C2=O)cc1	10.9	29.4	82.0*	86.1*	22.5	28.1	-4.8	Scp-1 conf=57.9*;MG interference=-21.6;Scp-1 Tm shift=5.5*;DNMT1 interf DR=>99
COc1ccc(-n2c(/C=C/c3ccc(O)cc3)nc3ccccc3c2=O)cc1	-2.1	3.0	-2.2	-0.8	-18.7	.	.
CCCNC(=O)c1c(N)n(CC2CCCO2)c2nc3ccccc3nc12 (stereo not given)	4.8	4.0	7.2	60.5*	44.4*	2.1	4.5
O=C1NC(=O)N(Cc2ccccc2)C(=O)/C1=C/C=C/c1ccco1	0.7	1.7	-10.6	89.7*	19.1	1.9	0.8
CN=C(SCC(=O)c1cccc(Cl)c1)c1c(O)n(C)c(=O)n(C)c1=O	1.0	-0.7	11.2	-1.5	-1.3	.	.
Cc1ccc(/C=C2\C(=O)NC(=S)N(c3ccc(F)cc3)C2=O)o1	-0.1	0.1	28.6	35.1	10.7	.	.
CCOC(=O)CNC(=S)N1CC2C[C@@H](C1)Cn1c2cccc1=O	2.0	-0.6	-10.1	1.6	1.6	.	.
CC1OC(C[N+](C)(C)C)CC1O (stereo not given)	-2.1	-0.7	-0.7	-0.1	5.3	.	.
CCN1C(=O)C(=C/C=C/c2ccco2)C(=O)N(CC)C1=S	-6.4	6.5	54.7*	101.5*	19.2	11.6	-2.6
O=C1NC(=S)N(c2ccccc2)C(=O)/C1=C/c1ccco1	39.8	6.8	93.2*	93.5*	53.9*	82.0*	-10.9	DNMT1 interf DR=>99
Cc1sc2ccccc2c1CC1=NCCN1	0.7	-0.4	-1.2	3.8	-25.5	.	.
COc1cccc(N2C(=O)/C(=C/c3ccc(C)o3)C(=O)NC2=S)c1	3.6	1.1	39.5	61.6*	19.7	0.1	1.6
CN(C)c1ccc(/C=C2/C(=O)NC(=O)N(Cc3ccco3)C2=O)cc1	4.7	1.5	33.3	93.5*	8.2	10.8	6.3
COc1ccc2c3c([nH]c2c1)C(C)=NCC3	-7.1	2.5	-11.3	-14.3	-29.7	.	.
CC(C)OCCCNC(=O)c1c(N)n(CC2CCCO2)c2nc3ccccc3nc12 (stereo not given)	4.0	12.9	0.5	85.2*	40.4*	0.6	8.8
COC(=O)C1C2CC[C@@H](CC1OC(=O)c1ccccc1)N2 (stereo not given in full)	-1.8	0.5	-5.5	-0.6	-2.4	.	.
C[C@@H]1CN([C@@H](C)CO)C(=O)CCCn2nncc2CO[C@@H]1CN(C)C(=O)Oc1cccc2ccccc12	-0.5	-1.2	.	0.4	-0.4	.	.
Cn1c(O)c(C=NCCN2CCN(C(=O)Nc3ccccc3)CC2)c(=O)n(C)c1=O	-4.7	-4.6	-6.6	0.8	1.7	.	.
CC(C)CCOC(=O)c1c(N)n(CC2CCCO2)c2nc3ccccc3nc12 (stereo not given)	5.4	6.1	2.7	32.7	36.3	.	.
SMILES	STEP inh	LMPTP inh	Scp1 inh	DNMT1 block	SUMO1 PPI mod	DNMT1 confirm	Beacon interf	others
CCOc1cccc(N2C(=O)/C(=C/c3ccco3)C(=O)NC2=S)c1	55.5*	34.4	74.1*	98.0*	56.4*	79.7*	-0.2	Scp-1 conf=70.4*;MG interference=-11.2;Scp-1 Tm shift=6.4*;DNMT1 interf DR=>99
COc1cc([C@@H]2c3cc4c(cc3[C@@H](OC)[C@H]3COC(=O)[C@H]23)OCO4)cc(OC)c1O	-2.6	-1.4	-4.9	1.0	-3.0	.	.
CC(C)c1ccc(N2C(=O)NC(=O)/C(=C\C=C\c3ccco3)C2=O)cc1	.	.	5.5	.	.	.	.
Cc1ccc(/C=C2/C(=O)NC(=O)N(CCc3ccc(F)cc3)C2=O)o1	-1.2	0.2	-10.4	3.8	8.6	.	.
N#Cc1ccc(CN2Cc3ccccc3-n3nncc3C2)cc1	-3.1	-0.3	.	-4.7	-4.4	.	.
CN1CCN(C(=O)COc2ccc(S(=O)(=O)N(C)Cc3ccccc3)cc2)CC1	0.4	-0.9	-5.2	54.7*	-2.9	3.6	8.6
CC(C)N1C(=O)/C(=C/C=C/c2ccco2)C(=O)N(Cc2ccco2)C1=O	2.5	4.7	69.9*	108.7*	8.1	26.7	-0.3	DNMT1 interf DR=>99
C#C[C@]1(O)[C@H](O)CC2C3CC[C@H]4C[C@@H](O)CC[C@]4(C)C3CC[C@@]21C (stereo not given in full)	-2.3	3.4	.	67.4*	3.0	4.2	3.8
C/C(=C/CCC(C)[C@H]1CC[C@@]2(C)C3=C(CC[C@]12C)[C@@]1(C)CCC(=O)C(C)(C)[C@@H]1CC3)C(=O)O (stereo not given in full)	0.0	2.8	-8.2	59.8*	41.4*	23.4	-9.0	DNMT1 interf DR=>99
